Hits are enriched below; roughly 12% of the tested compounds scored in any of these assays.
Diaphorase act: activates diaphorase or chemically reduces, flagging diaphorase assay artifacts | Diaphorase/resazurin coupled assay, resorufin fluorescence, 16 min; stronger effect = higher value; 1 = vehicle wells, 0 = NADH-free wells | activation factor at 20 µM | actives 0.005% (n = 190,000);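 active means diaphorase activity raised at least twofold by the compound at 20 µM; inactive means activation factor below 2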
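test system = bacterial diaphorase enzyme (C. kluyveri) | quantity = enzyme 0.07 U/mL final | reagent = NADH substrate 0.114 mM plus resazurin dye 0.1 mM, final | incubation = 16 min enzyme reaction, ambient temperature | buffer or medium = HEPES pH 7.4 buffer with MgCl2 and Tween 20 | signal = fluorescence of resorufin, 544 nm excitation, 590 nm emission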
Diaph inh CS: diaphorase inhibition or chemical oxidation counter-screen; inhibition, % at 20 µM; diaphorase resazurin-to-resorufin fluorescence, NADH, 16 min; bacterial (C. kluyveri) enzyme, not human; AID 1217; actives 0.69% (n = 190,000);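 active means primary screen inhibition at 20 µM above a set limit, cut at about 50% in these data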
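Detection: fluorescence of resorufin formed from resazurin, Ex 544/Em 590 nm; test system: Clostridium kluyveri diaphorase enzyme; amount: 0.14 U/mL diaphorase, enzyme working solution; times: 16-min room-temperature incubation before reading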
L major viab: reduces viability of Leishmania major promastigotes. resazurin fluorescence viability. inhibition, % at 10 µM. actives 9% (n = 200,000); in the data active means inhibition above about 50%;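 further: promastigotes grown with compound for 44 hours at 28 °C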
KCC2 mod: modulates chloride dependent transport by human KCC2. KCC2 cells, thallium flux FluoZin-2 fluorescence. AID 1456. actives 2.2% (n = 190,000). B-score of Tl+ flux slope (higher = more flux/activation; lower = inhibition) at 10 µM;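 active means thallium flux slope and its plate-corrected score both differing from the plate sample mean at a set confidence after two filtering rounds, in either direction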;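 further: slope of fluorescence scaled to starting intensity during 10 to 20 s after thallium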
Target sequence (Q9H2X9 whole entry, looked up): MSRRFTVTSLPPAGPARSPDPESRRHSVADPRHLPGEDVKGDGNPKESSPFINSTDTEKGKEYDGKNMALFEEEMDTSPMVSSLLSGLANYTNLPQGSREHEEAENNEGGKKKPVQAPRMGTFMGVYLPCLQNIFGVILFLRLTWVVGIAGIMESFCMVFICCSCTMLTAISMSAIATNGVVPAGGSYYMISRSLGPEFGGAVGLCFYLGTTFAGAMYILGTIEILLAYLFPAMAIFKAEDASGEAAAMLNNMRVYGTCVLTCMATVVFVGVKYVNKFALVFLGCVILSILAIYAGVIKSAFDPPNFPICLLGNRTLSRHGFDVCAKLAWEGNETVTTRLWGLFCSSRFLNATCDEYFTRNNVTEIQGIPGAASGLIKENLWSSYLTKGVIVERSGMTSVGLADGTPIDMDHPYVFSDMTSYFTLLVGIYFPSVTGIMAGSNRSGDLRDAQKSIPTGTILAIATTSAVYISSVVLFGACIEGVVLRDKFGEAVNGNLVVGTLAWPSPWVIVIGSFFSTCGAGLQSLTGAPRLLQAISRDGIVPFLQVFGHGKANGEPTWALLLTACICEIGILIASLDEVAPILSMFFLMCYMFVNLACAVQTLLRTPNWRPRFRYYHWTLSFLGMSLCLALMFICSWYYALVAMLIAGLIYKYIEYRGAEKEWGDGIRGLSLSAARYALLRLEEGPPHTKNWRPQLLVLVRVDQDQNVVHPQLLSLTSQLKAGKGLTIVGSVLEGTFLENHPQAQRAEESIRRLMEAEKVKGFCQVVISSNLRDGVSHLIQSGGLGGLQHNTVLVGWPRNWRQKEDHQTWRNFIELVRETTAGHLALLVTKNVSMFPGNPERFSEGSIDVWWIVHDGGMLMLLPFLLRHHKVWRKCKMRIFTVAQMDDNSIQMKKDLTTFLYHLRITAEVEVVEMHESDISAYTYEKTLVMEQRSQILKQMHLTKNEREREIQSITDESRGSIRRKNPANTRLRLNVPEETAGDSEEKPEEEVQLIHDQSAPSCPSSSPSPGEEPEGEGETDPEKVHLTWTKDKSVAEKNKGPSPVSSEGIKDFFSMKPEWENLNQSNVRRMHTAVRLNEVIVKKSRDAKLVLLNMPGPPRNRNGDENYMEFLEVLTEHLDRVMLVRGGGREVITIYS
ROMK mod: human ROMK K+ channel modulation, primary screen; actives 2% (n = 130,000); B-score at 10 µM; Tet-inducible ROMK, thallium flux fluorescence; actives lie on both sides;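 active means signal ratio slope over the read window, or its plate-corrected B-score, at least 3 SD from the plate mean, either direction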;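 further: B-score of the F/F0 ratio slope over 7 to 12 s after thallium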
WT yeast gro inh: growth inhibition of WT yeast, mitochondrial fusion screen. actives 2.1% (n = 190,000). inhibition, % at 10 µM. mitochondrial fusion phenotypic screen, WT strain. AID 1362; in the data active means inhibition above about 58%; tested in S. cerevisiae
ROMK hit retest: human ROMK channel modulation, retest confirmation; shares compounds with ROMK mod; ROMK thallium flux, fluorescence ratio; stronger effect = lower value; normalized thallium flux (F/F0 slope) at 10 µM; actives 54% (n = 3,000); AID 1917;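 active means Flux at 10 µM at least 3 SD below or above vehicle control mean in one or both replicates; inconclusive means no clear call, values can overlap the other calls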
Of the large screens only hits and unclear results are named; the others gave an inactive call (follow-up assays come after a bar, where shown).

O=C(c1cccc(Cl)c1)N1CCC(=O)N(C(COCc2cccc(Cl)c2)Cc2ccccc2)CC1 (stereo not given)	none
CC(C)Nc1nnc(SC(C)C(=O)NCc2ccc3c(c2)OCO3)s1 (stereo not given)	ROMK mod 1.7 | ROMK hit retest inactive
COC(=O)N/N=C/c1ccc(-c2cc(Cl)ccc2Cl)o1	none (no result: ROMK mod) | ROMK hit retest 0.066
Cc1ccsc1/C=N/Nc1ncc(Cl)cc1Cl	none
COC(=O)c1ccc(NC(=O)C2CC(=O)OC2c2ccccc2)cc1 (stereo not given)	none (no result: Diaphorase act, Diaph inh CS, L major viab, ROMK mod, WT yeast gro inh) | ROMK hit retest inactive
Cc1nc(-c2ccc(NC(=O)CC(C)C)cc2)cs1	none
CCOC(=O)c1[nH]c(C(=O)O)c(OC(=O)CC)c1C	none (no result: Diaphorase act, Diaph inh CS, L major viab, ROMK mod, WT yeast gro inh)
CN(c1ccccc1)c1nc(-n2ccnc2)nc(-n2ccnc2)n1	none
Clc1ccc(-c2nnc(CNC3CC3)o2)cc1	none (no result: ROMK mod)
Cc1nc2c(C(=O)NCc3ccco3)cnn2c(C)c1Cc1ccc(F)cc1Cl	none (no result: ROMK mod) | ROMK hit retest inactive
Cc1ccc(S(=O)(=O)Nc2ccccc2CNc2cccc(C)n2)cc1	none (no result: ROMK mod)
Cc1cc(/C=N/NC(=O)c2cccc(F)c2)c(C)n1-c1ccccc1	ROMK mod 4.8 | ROMK hit retest inactive
Cc1onc(-c2c(F)cccc2Cl)c1C(=O)N1CCN(S(C)(=O)=O)CC1	none (no result: KCC2 mod)
CC(C)(C)CC(C)(C)NCC(O)COc1c(F)cc(Br)cc1F (stereo not given)	L major viab 100, ROMK mod -3.2 | ROMK hit retest 0.054
COc1ccc(N2CCN(C(=O)c3ccc(N(C)S(=O)(=O)c4ccc(C)cc4)cc3)CC2)cc1	none
Cc1c(/C(O)=C2\C(=O)C(=O)N(CCN(C)C)C2c2ccccc2)cnn1-c1ccccc1 (stereo not given)	none (no result: Diaphorase act, Diaph inh CS, L major viab, ROMK mod, WT yeast gro inh) | ROMK hit retest inactive
COC(=O)c1ccc2c(=O)n(CCCCCC(=O)N3CCN(c4ccccc4)CC3)c(=O)[nH]c2c1	none (no result: ROMK mod) | ROMK hit retest inactive
COc1ccccc1/C=C/C1(C(=O)NC2CCCC2)CC(=O)N1c1ccc(C)cc1 (stereo not given)	ROMK mod -4.96 | ROMK hit retest 0.0621
O=C(Cc1ccccc1)N1CCN=C1SCc1cccc([N+](=O)[O-])c1	none
Fc1ccc(-n2cc(-c3ccccc3)c3c(NN4CCOCC4)ncnc32)cc1	L major viab 97, ROMK mod -4.2 | ROMK hit retest 0.048
OC(COc1ccc2cc(Br)ccc2c1)CN1CCCC1 (stereo not given)	L major viab 100 (no result: KCC2 mod, ROMK mod) | ROMK hit retest 0.064
Cc1cc(C)cc(C(=O)N(c2ccccn2)C(C)c2ccco2)c1 (stereo not given)	none (no result: KCC2 mod)
COc1cc(CNc2ccc(N3CCCC3)cc2)cc(Cl)c1OC	Diaph inh CS 55, ROMK mod 4 | ROMK hit retest inactive
NC(=O)c1c(NC(=S)Nc2ccccc2)sc2c1CCCC2	none
Cc1ccc(-c2csc(NC(=O)Cc3ccc(F)cc3)n2)o1	ROMK mod 4.9 | ROMK hit retest inactive
COc1ccc(N/C(N)=N/c2nc(CSc3nnc(C)s3)cc(=O)[nH]2)cc1	ROMK mod 3.9 | ROMK hit retest inactive
C/C=C/c1ccc(OCCCNC(C)CC)c(OC)c1 (stereo not given)	none (no result: KCC2 mod)
COc1cc(OC)cc(C(=O)NNC(=O)c2cc3c(s2)CCCC3)c1	none
O=C(c1cc(Sc2cccc(Cl)c2)nc2ccccc12)N1CCN(c2ccccn2)CC1	none | ROMK hit retest inactive
CCOc1ccc(OCCN2CCCCC2)cc1	none
CCCNC(=S)N1CCN(C(c2ccccc2)c2ccccc2)CC1	ROMK mod -3.2, WT yeast gro inh 69 | ROMK hit retest inactive
CCCCOC(=O)Nc1cc(C(=O)OC)ccc1C(=O)OC	ROMK mod 3.8 | ROMK hit retest inactive
CC(C)(C)OC(=O)CNC(=O)c1[nH]cnc1C(=O)N[C@@H](Cc1ccccc1)C(=O)OC(C)(C)C	none (no result: Diaphorase act, Diaph inh CS, L major viab, ROMK mod, WT yeast gro inh)
Cc1c(C)n(Cc2ccccc2)c2ccc(C(=O)OCCN(C)C)cc12	L major viab 100, ROMK mod -3.5 | ROMK hit retest 0.059
